Data set [1] in a line: melting temperature; fluorescence melt of hairpins on a sequencing array, two-state fit, raised by 9.35 °C to match UV melts. As to conditions: sodium 0.088 M. The procedure, abridged: (§1)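 Library hairpins on a sequenced MiSeq flow cell carried annealed Cy3 and quencher oligos, and their Cy3 fluorescence was imaged in 50 mM Na-HEPES pH 8.0 with 25 mM NaCl, in 2.5 °C steps up to 60 °C. Signals were normalised to Cy3 before quenching and to control constructs. Melting temperature and folding enthalpy were obtained from bootstrapped two-state fits, combined by inverse-variance weighting across four replicates, and the fitted temperatures were then raised by 9.35 °C to match UV melts.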

Data set [2] can be described thus: folding enthalpy; higher = less favourable; fluorescence melt of hairpins on a sequencing array, two-state fit. The settings on record: sodium 0.088 M. The procedure, abridged:
as §1

As for GCACCGCGAAAGCTGCGC ((.(.((....)).).)), in data set [1], the Tm was found to be 47.4 °C. In addition, the folding enthalpy in data set [2] was -24.4 kcal/mol.

Regarding GGCGTTGGAAACAGCGCC ((((.((....)).)))), the Tm in data set [1] was determined as 60.9 °C. The folding enthalpy in data set [2] is -52.1 kcal/mol.

With GAATGAGAAATCATTC ((((((....)))))), the Tm in data set [1] was found to be 43 °C. Further, the folding enthalpy in data set [2] is -26.8 kcal/mol.

In the case of GAGGACCGAAAGGTACTC (((.(((....))).))), the Tm in data set [1] worked out at 64.9 °C. For the same sequence, the folding enthalpy in data set [2] is -33.4 kcal/mol.

Take GCAACGCGAAAGCAATGC (((..((....))..))): in data set [1], the Tm was 40.6 °C. Besides, in data set [2], the folding enthalpy was -11.1 kcal/mol.

For the sequence GATCTCATAAGAGATC ((((((....)))))), the Tm in data set [1] came to 52.3 °C. Also, the folding enthalpy in data set [2] is -38.7 kcal/mol.

Turning to GCGGTAACCCGC ((((....)))), in data set [1], the Tm is 54.2 °C. In addition, in data set [2], the folding enthalpy was -27.8 kcal/mol.

Consider GTGCGTGGAAACATGCAC ((((.((....)).)))), for which, in data set [1], the Tm is 58.4 °C. In addition, the folding enthalpy in data set [2] was -48.5 kcal/mol.

As to GTTAGACGAAAGTCGAAC (((.(((....))).))), the Tm in data set [1] was 52.4 °C. Moreover, the folding enthalpy in data set [2] is -23.5 kcal/mol.

As for GATCTTTCGTAAGATC ((((((....)))))), the Tm in data set [1] is 44.4 °C. In addition, in data set [2], the folding enthalpy is -30.6 kcal/mol.

Regarding GCACGGCGAAAGCGTTGC (((..((....))..))), the Tm in data set [1] was 49.3 °C. In addition, the folding enthalpy in data set [2] was -18.5 kcal/mol.

As to GACGCAGGAAACCGCGTC (((((.(....).))))), the Tm in data set [1] was 56.9 °C. In data set [2], the folding enthalpy was -37.3 kcal/mol.

Regarding GCCAGCGAAAGCTCCGGC ((((((....)))..))), the Tm in data set [1] came to 44.5 °C. In data set [2], the folding enthalpy is -19.9 kcal/mol.

Take GTGTTCGAAAGAAGACAC ((((((....)))..))): the Tm in data set [1] was determined as 37.9 °C. For the same sequence, the folding enthalpy in data set [2] is -20.8 kcal/mol.

For GCCCGCGGAAACGCGAGC ((.((((....)))).)), the Tm in data set [1] worked out at 62.2 °C. Further, the folding enthalpy in data set [2] is -17.3 kcal/mol.

GCAGGACGAAAGTCTGC (((.(((....)))))): the Tm in data set [1] was 58.4 °C. For the same sequence, in data set [2], the folding enthalpy is -31.7 kcal/mol.

For the sequence GATCGTTACGACGATC ((((((....)))))), the Tm in data set [1] was 57.1 °C. The folding enthalpy in data set [2] was -39.9 kcal/mol.

On to GCCCTCGAAAGAGGCGGC ((((((....)))..))), for which the Tm in data set [1] came out at 56 °C. For the same sequence, the folding enthalpy in data set [2] was -19.1 kcal/mol.

In the case of AACTGGAAACAGTT (((((....))))), the Tm in data set [1] came out at 38.8 °C. Moreover, in data set [2], the folding enthalpy is -16.8 kcal/mol.

For GTCCGTCGAAAGACAGAC (((.(((....))).))), in data set [1], the Tm worked out at 47 °C. The folding enthalpy in data set [2] was -22.3 kcal/mol.

In the case of GTCACCCGAAAGGGGAC (((.(((....)))))), the Tm in data set [1] was determined as 55 °C. Besides, the folding enthalpy in data set [2] is -20.1 kcal/mol.

For the sequence GCCCGGCGAAAGCTGAGC ((.(.((....)).).)), the Tm in data set [1] came out at 48.7 °C. Also, the folding enthalpy in data set [2] was -18.3 kcal/mol.

With GTCAGCGGAAACGTTGGC (.((.((....)).)).), the Tm in data set [1] was found to be 42.2 °C. Also, in data set [2], the folding enthalpy is -26 kcal/mol.

As to GATCAACATCTTGATC ((((((....)))))), the Tm in data set [1] was determined as 41.5 °C. For the same sequence, the folding enthalpy in data set [2] was -28.1 kcal/mol.

As to GATTGGCCGAAAGGCATC (((..(((....)))))), the Tm in data set [1] came out at 28.5 °C. Moreover, the folding enthalpy in data set [2] was -9.53 kcal/mol.

Consider GGAAAAGGAAACTTTTCC (((((((....))))))), for which the Tm in data set [1] turned out to be 52.7 °C. Moreover, the folding enthalpy in data set [2] is -39.6 kcal/mol.

On to GTTCTCGAAAGAGTAAC ((((((....))).))), for which the Tm in data set [1] amounted to 34.9 °C. Besides, the folding enthalpy in data set [2] was -18.5 kcal/mol.

Turning to GCCCAGCCGAAAGGCGGC (((..(((....)))))), the Tm in data set [1] came out at 62.4 °C. Moreover, the folding enthalpy in data set [2] was -10.6 kcal/mol.

Take GCTAGGCGAAAGCTGAGC (((..((....))..))): in data set [1], the Tm came to 53.6 °C. Moreover, the folding enthalpy in data set [2] was -18.2 kcal/mol.

Consider GGGATCCGAAAGGAACCC (((.(((....))).))), for which the Tm in data set [1] came to 56.7 °C. The folding enthalpy in data set [2] is -46.3 kcal/mol.

On to GCCTAGCGAAAGCTGAGC ((..(((....)))..)), for which the Tm in data set [1] is 48.8 °C. Besides, in data set [2], the folding enthalpy was -10.7 kcal/mol.

In the case of GAATCCGAAAGGATTTTC ((((((....)))..))), in data set [1], the Tm stood at 48.9 °C. In addition, in data set [2], the folding enthalpy is -15.7 kcal/mol.

With GATCTTCCAAAAGATC ((((((....)))))), the Tm in data set [1] was 41.7 °C. Moreover, the folding enthalpy in data set [2] was -32 kcal/mol.

On to GCATCAGGAAACTGATAC (.(((((....))))).), for which the Tm in data set [1] was found to be 34.2 °C. For the same sequence, the folding enthalpy in data set [2] was -18.7 kcal/mol.

GTTGTCGGAAACGACAGC (.(((((....))))).): the Tm in data set [1] is 55.7 °C. The folding enthalpy in data set [2] was -24 kcal/mol.

As for GTGGATACGAAAGTACAC (((..(((....)))))), in data set [1], the Tm was determined as 36.8 °C. Also, the folding enthalpy in data set [2] is -13.5 kcal/mol.

Take GGGAACGGAAACGCTCCC ((((.((....)).)))): the Tm in data set [1] was determined as 52.1 °C. In addition, the folding enthalpy in data set [2] is -36.6 kcal/mol.

The values above are taken from the array DNA melting data of Ke et al. (doi:10.1101/2024.01.08.574731).
